The record followed here is ChEMBL document CHEMBL1157792, “Pachycladins A-E, prostate cancer invasion and migration inhibitory Eunicellin-based diterpenoids from the red sea soft coral Cladiella pachyclados” (J Nat Prod, 2010).

Activity calls are given as the source filed them. No cut-off for these calls is given here.

The test system of one experiment is PC-3. The experiment in a line: Antiproliferative activity against human PC3 cells at 50 uM after 96 hrs by MTT assay. The format is functional, cell-based. An outline of the steps: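 PC-3 cells (8 × 10^3 per well) allowed to attach for 24 h, then given serum-free RPMI with compound at 50, 20, 10 or 5 µM for 96 h at 37 °C, 5% CO2. MTT added for 4 h, formazan solubilized, absorbance read at 550 nm. Cell number taken from a hemocytometer-based standard curve; IC50 obtained by nonlinear regression of log concentration against cells/well.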
Background: Tetrazolium assays rely on reduction of a dye to a coloured formazan, in cell work by metabolically active cells.
As for `CCCC(=O)O[C@]1(C)CC[C@H](C(C)C)[C@@H]2[C@H]1[C@H]1C[C@](C)(O)[C@@H](O)CC[C@@](C)(OC(C)=O)[C@@H]2O1`, the outcome was inactive.

The next experiment deals with PC-3. The experiment in a line: Antiinvasive activity against human PC3 cells at 10 uM by cultrex cell invasion assay. It is filed as functional, cell-based. An outline of the steps: (§1)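 PC-3 cells (50 000 per well) in serum-free RPMI seeded into the top chamber of wells coated with basement membrane extract (4 h, 37 °C), with compound in the top chamber. Lower chamber: RPMI with 10% FBS, fibronectin and N-formyl-met-leu-phe (10 nM) as chemoattractants. After 24 h at 37 °C, invaded cells stained with calcein-AM for 1 h; fluorescence read at ex 485/em 520 nm.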
With `CC(=O)O[C@]1(C)CC[C@H](C(C)C)[C@@H]2[C@H]1[C@H]1C[C@](C)(O)[C@@H](O)CC[C@@](C)(OC(C)=O)[C@@H]2O1`, the outcome was Active.

The test system of the next experiment is PC-3. The experiment in a line: Antiinvasive activity against human PC3 cells at 50 uM by cultrex cell invasion assay. It is filed as functional, cell-based. An outline of the steps: as §1
As to `C=C1CC[C@H](C(C)C)[C@@H]2[C@H]1[C@H]1C[C@](C)(O)[C@@H](OC)CC[C@@](C)(O)[C@@H]2O1`, the result was Active.

Turning to `CC(=O)O[C@]1(C)CC[C@H](C(C)C)[C@@H]2[C@H]1[C@H]1C[C@]3(C)CCC[C@@](C)(O3)[C@@H]2O1`, the result was Active.

With `C=C1CC[C@H](C(C)C)[C@@H]2[C@H]1[C@H]1C[C@](C)(O)[C@@H](O)CC[C@@](C)(O)[C@@H]2O1`, the outcome was Active.

For `CCCC(=O)O[C@]1(C)CC[C@H](C(C)C)[C@@H]2[C@H]1[C@H]1C[C@](C)(O)[C@@H](O)CC[C@@](C)(OC(C)=O)[C@@H]2O1`, the outcome was Active.

In the next experiment the test system is PC-3. The experiment in a line: Antimigratory activity against human PC3 cells at 10 uM by wound-healing assay. The format is functional, cell-based. An outline of the steps:
(§2)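 Confluent PC-3 monolayers (>90%) in RPMI with 10% FBS, scratched with a pipet tip, washed with PBS, then given compound in DMSO, in triplicate, with DMSO vehicle control. Incubated 24 h serum-starved at 37 °C, fixed and stained with Diff Quick. Migrated cells counted in three or more random 400× fields; mean (SEM) per field.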
For the molecule `CC(=O)O[C@]1(C)CC[C@H](C(C)C)[C@@H]2[C@H]1[C@H]1C[C@](C)(O)[C@@H](O)CC[C@@](C)(OC(C)=O)[C@@H]2O1`, the Activity_index entry was “Active”.

In the next experiment the test system is PC-3. In words: Antimigratory activity against human PC3 cells at 50 uM by wound-healing assay. It is filed as functional, cell-based. In a few lines: as §2
In the case of `C=C1C[C@H]2O[C@H]([C@@H]3[C@@H](C(C)C)[C@H](O)C[C@@](C)(OC(C)=O)[C@@H]32)[C@](C)(OC(C)=O)CC[C@@H]1O`, the outcome was Active.

Turning to `C=C1CC[C@H](C(C)C)[C@@H]2[C@H]1[C@H]1C[C@](C)(O)[C@@H](OC)CC[C@@](C)(O)[C@@H]2O1`, the outcome was Active.

Turning to `C=C1CC[C@H](C(C)C)[C@@H]2[C@H]1[C@H]1CC(=C)[C@]3(O)CC[C@@](C)(O3)[C@@H]2O1`, the result was Active.

On to `CC(=O)O[C@]1(C)CC[C@H](C(C)C)[C@@H]2[C@H]1[C@H]1C[C@]3(C)CCC[C@@](C)(O3)[C@@H]2O1`, for which the result was Active.

Take `C=C1CC[C@H](C(C)C)[C@@H]2[C@H]1[C@H]1C[C@](C)(O)[C@@H](O)CC[C@@](C)(O)[C@@H]2O1`: the result was Active.

As to `C=C1C[C@H]2O[C@H]([C@@H]3[C@@H](C(C)C)[C@H](O)C[C@@](C)(OC(=O)CCC)[C@@H]32)[C@](C)(OC(C)=O)CC[C@@H]1O`, the result was Active.

Regarding `C=C1CC[C@H](C(C)C)[C@@H]2[C@H]1[C@H]1C[C@](C)(O)[C@@H](O)CC[C@@](C)(OC(C)=O)[C@@H]2O1`, the outcome was Active.

In the case of `C=C1CC[C@H](C(C)C)[C@@H]2[C@H]1[C@H]1C/C(C)=C\CC[C@@](C)(O)[C@@H]2O1`, the result was Active.

Take `C=C1C[C@H]2O[C@H]([C@H]3[C@@H]2[C@](C)(OC(C)=O)CC[C@@H]3C(C)C)[C@@]2(C)CC[C@]1(O)O2`: the result was Active.

On to `C=C1CC[C@H](C(C)C)[C@@H]2[C@H]1[C@H]1CC(=C)[C@@H](OC(C)=O)CC[C@@](C)(O)[C@@H]2O1`, for which the outcome was Active.

Consider `CCCC(=O)O[C@]1(C)CC[C@H](C(C)C)[C@@H]2[C@H]1[C@H]1C[C@](C)(O)[C@@H](O)CC[C@@](C)(OC(C)=O)[C@@H]2O1`, for which the result was Active.

With `C=C1CC[C@H](C(C)C)[C@@H]2[C@H]1[C@H]1CC(=C)[C@@H](OC(C)=O)CC[C@@](C)(OC(C)=O)[C@@H]2O1`, the result was Active.

Regarding `C=C1CC[C@H](C(C)C)[C@@H]2[C@H]1[C@H]1CC(=C)[C@@H](O)CC[C@@](C)(OC(C)=O)[C@@H]2O1`, the outcome was Active.

For `C=C1CC[C@H](C(C)C)[C@@H]2[C@H]1[C@@H]1CC(=C)[C@@H](O)CC[C@](C)(O)[C@H]2O1`, the outcome was Active.

Another experiment concerns PC-3. The experiment in a line: Antimigratory activity against human PC3 cells at 200 uM by wound-healing assay. The format is functional, cell-based. In a few lines:
as §2
Consider `O=C1NC(=O)/C(=C/c2ccc(O)cc2)N1`, for which the result was Active.
